# Compounds with a hit are over-represented: about 4.3% of the library has one in this group of screens.
# STAT3 inh: inhibitors of IL-6 induced STAT3 signaling; U3A cells, IL-6 STAT3-luciferase reporter, luminescence; host cell line lacks STAT1; inhibition, % at 5.5 µM; hit rate 0.89% among 190,000; AID 862;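 active = inhibition above the mean inhibition across all screened compounds plus 3 SD, cut at about 44% in these data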
# STAT3 act-1: activators of IL-6 induced STAT3 signaling. U3A cells, IL-6 STAT3-luciferase reporter, luminescence; 100% = signal with IL-6 EC80 alone. activation (% of control), % at 5.6 µM. hit rate 0.91% among 190,000. AID 871;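 active = activation above the screen-wide mean of compound activation plus 3 SD, cut at about 130% in these data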
#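 System – human U3A cells carrying STAT3-luciferase construct · Probe or stimulus – Interleukin-6, 33 ng/mL · Schedule – compound 1 h, then IL-6 6 h at 37 °C · Signal – luminescence from STAT3-driven luciferase reporter · Evaluation – percent of IL-6-only median luminescence · Benchmarks – IL-6-only high control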
# STAT1 blocker: STAT1 signaling inhibition; NIH 3T3 STAT1-luciferase reporter, IFN-gamma, luminescence; inhibition, % at 5.5 µM; hit rate 0.35% among 200,000;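 active = inhibition above a set limit, the mean inhibition across all tested compounds plus 3 SD, cut at about 34% in these data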
# STAT1 act-1: activators of IFN-gamma induced STAT1 signaling. NIH 3T3 STAT1-luciferase reporter, luminescence; 100% = IFN-gamma alone, no compound. activation (% of control), % at 5.5 µM. hit rate 2.6% among 200,000;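 active = activation above the screen-wide mean activation plus 3 SD, cut at about 130% in these data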
# STAT3 act-2: confirmation of STAT3 signaling activators. shares compounds with STAT3 act-1. U3A STAT3-luciferase reporter, IL-6 potentiation, luminescence; U3A cells lack STAT1; 100 means same as IL-6 alone. potentiation (% of control), % at 5.7 µM. hit rate 64% among 1,200. AID 1267;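 active = percent activation of the STAT3 luciferase reporter above a set limit taken from the earlier primary screen, cut at about 130% in these data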
# NFkB act 2: NF-kappaB activation in STAT3 activator counter-screen; shares compounds with STAT3 act-1; AID 1309; hit rate 11% among 1,200; human cells, NF-kappaB reporter activation; activation (% of control), % at 5.7 µM; in the data active = activation above about 120%;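 note: reporter induced by TNF-alpha stimulation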
# STAT1 act-2: STAT1 activation in STAT3 activator counter-screen | shares compounds with STAT3 act-1 | NIH 3T3 STAT1-luciferase reporter, IFN-gamma, luminescence | activation (% of control), % at 5.7 µM | hit rate 13% among 1,200;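 active = activation above the solvent-only control well mean plus 3 SD, set per screening run, cut at about 120% in these data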
# Numbers stand for hits; - = inactive; . = no result shown.
SMILES,STAT3 inh,STAT3 act-1,STAT1 blocker,STAT1 act-1,STAT3 act-2,NFkB act 2,STAT1 act-2
CC(/C=C/c1ccccc1F)=N\NC(=O)C(C)C,-,-,-,-,.,.,.
CCOC(=O)CCC(NC(=O)CCCCCCCC(=O)NC(CCC(=O)OCC)C(=O)OCC)C(=O)OCC (stereo unspecified),-,-,-,-,.,.,.
COc1cc(NC(=O)c2ccc(Cl)cc2)c(OC)cc1Cl,-,149,-,-,-,-,-
CCc1ccc(OCC(=O)N/N=C2\CC(=O)c3ccccc32)cc1,-,146,-,-,-,-,-
CCCc1cc(=O)n2[nH]c(C)nc2n1,-,153,-,-,-,-,-
CN(c1ccccc1)S(=O)(=O)c1ccc(C(=O)NCc2ccccn2)cc1,-,-,-,-,.,.,.
CN=c1scc(-c2c[nH]c3ccccc23)n1C,-,138,-,-,137,-,-
COc1ccccc1OCc1ccc(C(=O)N(C)C)o1,-,-,-,-,.,.,.
COc1cc(OC)c(NC(=O)c2ccccc2F)cc1Cl,-,138,-,-,-,-,-
COc1cc2c(cc1NC(=O)C(C)OC(=O)C1CC(=O)N(Cc3ccco3)C1)oc1ccccc12 (stereo unspecified),-,154,-,-,147,-,122
O=C(O)Cn1c(O)c(C=Nc2ccccc2)sc1=S,-,-,-,-,.,.,.
Cc1ncoc1C(=O)N1CCc2c([nH]c3ccccc23)C1C1CCCCC1 (stereo unspecified),-,140,-,-,-,-,-
Cc1ccccc1-c1cc(-c2ccccc2O)on1,-,168,-,-,184,-,-
O=C(C1CCCO1)N1CCN(c2c3c(nc4cc(-c5ccc(F)cc5)nn24)CCC3)CC1 (stereo unspecified),-,137,-,-,-,-,-
COC(=O)C1=C(C)NC2=C(C(=O)CCC2)C1c1coc2ccccc2c1=O (stereo unspecified),-,139,-,-,147,-,-
CCS(=O)(=O)Nc1c(C(=O)OC)[nH]c2ccccc12,-,139,-,-,-,-,-
CCN(CC)CCCNC(=O)c1cc2c(-c3ccc(Cl)cc3)nn(C)c2s1,-,161,-,-,156,-,-
Cc1ccc(-n2ncc(Br)c(Br)c2=O)cc1,-,-,-,-,.,.,.
CCOC(=O)C1=C(C)NC2=C(C(=O)CCC2)C1c1coc2ccccc2c1=O (stereo unspecified),-,145,-,-,150,-,-
Cc1ccc(-c2nc3ccccc3n3nnnc23)cc1,-,174,-,-,185,131,148
CCCCC(=O)Nc1cc2nn(-c3ccc(OC)cc3)nc2cc1C,-,-,-,-,.,.,.
CCOC(=O)c1sc(NCc2ccco2)c(-c2nc3ccccc3s2)c1N,-,158,-,-,136,-,-
CCOC(=O)c1cnn(-c2cc(C)c3ccccc3n2)c1N,-,170,-,-,173,-,-
O=C(CC1C(=O)NCCN1Cc1cccc(Oc2ccccc2)c1)NCCCn1cccn1 (stereo unspecified),-,-,-,-,.,.,.
Cc1ccc(N=Cc2nc(-c3ccc(C)cc3)oc2O)cc1,-,-,-,-,.,.,.
SMILES,STAT3 inh,STAT3 act-1,STAT1 blocker,STAT1 act-1,STAT3 act-2,NFkB act 2,STAT1 act-2
COc1cc(/C=N/Nc2nc3ccccc3[nH]2)ccc1O,-,-,-,-,.,.,.
CCn1c(O)c(/C=C2\C=Nc3ccccc32)sc1=Nc1ccc(C)cc1,-,-,-,-,.,.,.
CN(c1ccccc1)S(=O)(=O)c1cccc(NC(=O)CSc2ncc(C(F)(F)F)cc2Cl)c1,-,-,-,-,.,.,.
Cc1oc(-c2ccccc2)nc1C(=O)Nc1nccs1,-,140,-,-,142,-,-
Cc1ccc(-c2c[n+](Cc3ccc(Cl)c(Cl)c3)c3n2CCC3)cc1,-,-,-,-,.,.,.
CC(C)c1nnc(NC(=O)c2c(O)c3cccc4c3n(c2=O)CCC4)s1,-,-,-,-,.,.,.
CC(=O)Nc1ccc(-c2cc(-c3ccccc3)nc(-c3ccccc3)n2)cc1,-,-,-,-,.,.,.
CC1=C(C(=O)OC2CCCC2)C(c2coc3ccccc3c2=O)C2=C(CCCC2=O)N1 (stereo unspecified),-,137,-,-,-,-,-
COc1cc(OC)cc(C(=O)NNC(=S)NC2CC2)c1,-,-,-,-,.,.,.
COc1ccc2[nH]c(=O)c3c(c2c1)OC(C)(C)C=C3,-,137,-,-,-,-,-
CC1=CCC2C(=O)N(CCc3c[nH]c4ccccc34)C(=O)C2C1 (stereo unspecified),-,142,-,-,-,-,-
O=c1c2ccccc2nc(/C=C/c2c[nH]c3ccccc23)n1CCO,-,136,-,-,136,-,126
Nc1ccc(C(=O)Nc2nccs2)cc1,-,-,-,-,.,.,.
COc1ccc(S(=O)(=O)N2CCN(Cc3ccccc3)CC2)cc1,-,138,-,-,-,-,-
COc1ccccc1-c1nnc(SCC(=O)O)n1C,-,164,-,-,153,-,-
CNc1nc(CC(C)=O)ns1,-,-,-,-,.,.,.
Cc1nnn(C23CC4CC(CC(CC(=O)Nc5ccc(C)c(C)c5)(C4)C2)C3)n1,-,-,-,-,.,.,.
COC(=O)c1cc2ccsc2n1CC(=O)Nc1cc(Cl)ccc1OC,-,152,-,-,147,-,-
FC(F)(F)c1nnc2c(Sc3ccccn3)nc3ccccc3n12,-,141,-,-,146,122,128
CCOc1ccc(N2C(=O)CN(O)C=C3N=c4ccccc4=C32)cc1,-,-,-,-,.,.,.
Cc1ccc(C(=O)Nc2nccs2)cc1,-,144,-,-,165,-,128
O=C(NCCSc1ccccc1)c1cncc(Br)c1,-,-,-,-,.,.,.
Cc1cc(C)c2nc(NNC(=O)c3cc(=O)c4ccccc4o3)sc2c1,.,.,-,-,.,.,.
CC1=CN2C(=N)/C(=C/c3ccc(Sc4ccc(C)cc4)o3)C(=O)N=C2S1,-,-,-,-,.,.,.
O=C1C2CC=C(Cl)CC2C(=O)N1CCc1c[nH]c2ccccc12 (stereo unspecified),-,141,-,-,149,-,-
SMILES,STAT3 inh,STAT3 act-1,STAT1 blocker,STAT1 act-1,STAT3 act-2,NFkB act 2,STAT1 act-2
CC1CCN(S(=O)(=O)c2ccc3c(c2)C(=NO)c2cc(S(=O)(=O)N4CCC(C)CC4)ccc2-3)CC1,-,136,-,-,-,131,-
Oc1ccccc1-c1cc(-c2ccccc2)no1,-,162,-,-,175,124,-
CCSc1nnc(NC(=O)c2cc(OC)c(OC)c(OC)c2)s1,-,-,-,-,.,.,.
CC(C)CC(=O)NS(=O)(=O)c1ccc(NS(C)(=O)=O)cc1,-,-,-,-,.,.,.
CC(Sc1c[nH]c2ccccc12)C(=O)O (stereo unspecified),-,147,-,-,-,-,-
CC1=C(C(=O)OCC2CCCO2)C(c2coc3ccccc3c2=O)C2=C(CCCC2=O)N1 (stereo unspecified),-,143,-,-,161,-,-

# Screening data deposited in PubChem by The Scripps Research Institute Molecular Screening Center.
